According to ChEMBL document CHEMBL4513216, “Probing the Open Global Health Chemical Diversity Library for Multistage-Active Starting Points for Next-Generation Antimalarials” (ACS Infect Dis, 2020):

assay: Toxicity liver stage against HepG2, at 10uM; assay type: cell-based; design: test concentration 10 uM, cell line HepG2-A16-CD81EGFP; settings: human, HepG2-A16-CD81EGFP cells; read-out: INHIBITION
Outline: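 Uninfected HepG2-A16-CD81EGFP cells, 3 × 10^3 per well, 1536-well, plated on prespotted compound at 10 μM final, parasite-free screening media added to match infected plates; puromycin 10 μM positive, DMSO 0.5% negative; run in parallel with 48 h PbLuc assay at 37 °C, 5% CO2; viability by CellTiter-Glo luminescence, normalized to controls.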

| SMILES | cytotoxicity at 10 µM [%] |
| --- | --- |
| CO[C@@H]1CO[C@@]2(CCCN(S(=O)(=O)c3ccccc3)C2)C1 | -79.8 |
| O=C(c1ccc2c(c1)OCO2)N1CCC[C@]2(C[C@H](OCC3CC3)CO2)C1 | 2.34 |
| CCCn1cc(NC(=O)c2ccc(S(=O)(=O)CC)cc2)ccc1=O | 2.99 |
| COc1c(C2CCCN2C(=O)c2ccnc(N(C)C)c2)c(C)nn1C (configuration not stated) | 1.9 |
| Cc1cnc2n1CCN(C)C21CCN(C(=O)CC(C)C)CC1 | -5.85 |
| COc1cccc(-c2cccc(CN3C[C@H]4CC[C@@H](C3)N(C)C4=O)c2)c1 | 6.98 |
| CN(C)CCN1CCOCC12CCN(C(=O)C1CC1)CC2 | -7.45 |
| CCN(CC)C(=O)c1nnn(Cc2ccccc2)c1OC | 10.3 |
| Cc1nc2c(c(NC(C)C)n1)CCN(C(=O)CCO)CC2 | -109 |
| CCCC(O)CN1CCC(=O)N(CCOC)Cc2ccccc21 (configuration not stated) | 3.23 |
| O=C(c1cccc(CNS(=O)(=O)c2ccc(F)cc2)c1)N1CCCC1 | -8.57 |
| COc1ccc(C2=C(C)C(N3CCc4ccccc4C3)=NS2(=O)=O)cc1 | -6.34 |
| Cc1cc(C(=O)N2C[C@@H]3COC[C@]3(c3nnc(C4CC4)o3)C2)on1 | -10 |
| Cc1cc(C)n(CC2CCCN2CC(=O)Nc2nnc(C)s2)n1 (configuration not stated) | 5.29 |
| CC(=O)N1CCC(c2cc(Nc3ncccn3)nc(C)n2)C1 (configuration not stated) | -27.7 |
| Cc1ccc(CN2CC[C@H]3OCC[C@@H](C(=O)N4CCCCO4)[C@@H]3C2)o1 | 3.54 |
| Cn1cc(C(=O)NCc2cn3c(n2)CN(Cc2ccccn2)CC3)cn1 | -13.7 |
| COCC1Cn2nnc(-c3cnn(C)c3)c2CN1Cc1cccs1 (configuration not stated) | 6.24 |
| Cc1cnc(NC(=O)c2ccc(C3CCCN3CC(C)C)s2)s1 (configuration not stated) | 9.45 |
| Cc1cccc(C)c1NC(=O)CN(C)C(C)c1nc(C(C)(C)C)no1 (configuration not stated) | -6.85 |
| O=C(CCN1CCCC(CO)(CC2CC2)C1)NCc1cccc(Cl)c1 (configuration not stated) | -1.07 |

| SMILES | cytotoxicity at 10 µM [%] |
| --- | --- |
| c1coc(-c2noc(CN3CCCC3Cn3cncn3)n2)c1 (configuration not stated) | -0.282 |
| Cn1ccnc1N1CCN(C(=O)Cc2ccc(F)cc2)CC1 | 4.73 |
| O=C(Cc1csc(-c2ccc(Cl)cc2)n1)NC(C(=O)O)c1ccccc1 (configuration not stated) | 4.91 |
| Cn1cc(CN2CCCn3cnc(COCC4CC4)c3C2)cn1 | -6.66 |
| Cc1cc(CS(=O)(=O)C(C)c2ccc(F)cc2)on1 (configuration not stated) | -0.0986 |
| COc1c(C2CCCN2Cc2nc(-c3ccco3)no2)c(C)nn1C (configuration not stated) | -10.2 |
| Cc1ccsc1CN(CCN(C)C)Cc1ccccn1 | -16.1 |
| O=C(O)[C@@H]1CN(C2CCOCC2)C[C@H]1C1CC1 | -160 |
| CCOc1cc(C(=O)n2cc(C)cn2)cc(OCC)c1OCC | 8.29 |
| COc1ccc(-c2n[nH]cc2CN(C)Cc2nnc(C)o2)c(F)c1 | -3.01 |
| Cc1nc(NCc2nncn2C2CC2)c2c(CC(C)C)csc2n1 | -5.57 |
| COc1cc(C2CC(=O)Oc3cc(C)[nH]c(=O)c32)ccc1O (configuration not stated) | -8.64 |
| COCCn1cnc2ccc(NC(=O)c3ccccn3)cc2c1=O | -6.81 |
| CC(NC(=O)NCCCn1cncn1)c1ccc2c(c1)CC(=O)N2 (configuration not stated) | -8.01 |
| CCCn1nc(C)c2c(C(F)F)cc(=O)n(CC(=O)O)c21 | 1.76 |
| Cc1nc(O)cc(CN2C[C@H](NS(=O)(=O)N(C)C)[C@@H](C3CC3)C2)n1 | -5.01 |
| Cc1ccc(C(=O)N2CCOC(c3ncc(CN(C)C)[nH]3)C2)cc1F (configuration not stated) | 0.388 |
| CCCc1cc(C(=O)NC(C)c2ccccc2)n(C)n1 (configuration not stated) | -4.45 |
| Cc1cc2n(n1)CC(CNCc1ccc(N3CCOCC3)nc1)CN2 (configuration not stated) | -15.3 |
| COc1cccc(OCc2nnc3n2N=C(C(C)(C)C)CS3)c1 | 4.4 |
| O=C(c1ccccn1)N1CCC2(CC1)COC(COc1cccnc1)C2 (configuration not stated) | -1.98 |

| SMILES | cytotoxicity at 10 µM [%] |
| --- | --- |
| O=C(NCc1cccnc1N1CCCC(O)C1)c1ccc2[nH]nnc2c1 (configuration not stated) | 11.4 |
| CN(C(=O)CN1CCCC1c1cnn(C)c1)C(C)(C)C#N (configuration not stated) | -1.37 |
| Fc1ccccc1CN1C[C@@H]2CN(Cc3cccnc3)CCO[C@@H]2C1 | 9.2 |
| Cn1c(CN2CCN(c3cccnc3)CC2)cc2ccccc21 | 5.33 |
| Cc1cc2c(=O)n(CCOCCO)cnc2s1 | 8.72 |
| O=C(NC1CC1)N1CCC2(CC1)C(=O)NCCN2Cc1ccccc1 | -0.685 |
| O=C(c1cnc(NCC2CCCO2)c(Cl)c1)N1CCCCC1 (configuration not stated) | 0.139 |
| CC(=O)N1CCC(c2nc3ccc(C)cn3n2)CC1 | 0.819 |
| Cc1[nH]c2nc(CNc3cccc(Cl)c3)nn2c(=O)c1C | 0.0924 |
| NC(=O)C1CCN(C(=O)c2cccn2Cc2cccs2)C1 (configuration not stated) | -8.5 |
| CCOc1ccccc1CCNC(=O)NCC(O)c1ccsc1 (configuration not stated) | -2.23 |
| O=C(NCc1ccc(N2CCSCC2)cc1)NCc1cc[nH]n1 | -0.645 |
| CC(C)=CCN1Cc2nnc(C3CCOCC3)n2C(Cc2c[nH]cn2)C1 (configuration not stated) | -9.36 |
| O=C1N(Cc2cccnc2)C[C@H]2CN(C3CCOCC3)CCN12 | -9.7 |
| O[C@H]1CN(CCOc2ccc(F)cc2)CC[C@@]12CCCO2 | -28.8 |
| COC1(CNC(=O)c2ccc(Cl)c(Cl)c2)CCSC1 (configuration not stated) | 2.05 |
| Cc1nc(CNCc2ccc(OC34CCCN(CC3)C4)cc2)n[nH]1 (configuration not stated) | 1.01 |
| CCc1n[nH]c(C2CN(C(=O)c3ccnc(C4CC4)n3)CCO2)n1 (configuration not stated) | 2.4 |
| COc1ccc(C(C#N)NC(=O)CC2=CCCCC2)c(OC)c1 (configuration not stated) | 10.7 |
| N#Cc1ccnc(N2CCN(C3CCOC3=O)CC2)c1 (configuration not stated) | -1.98 |
| CCN(Cc1cn(C)nc1-c1ccc2c(c1)OCCO2)CC1CCCO1 (configuration not stated) | 2.85 |

| SMILES | cytotoxicity at 10 µM [%] |
| --- | --- |
| Fc1ccc(C(CNc2ccncn2)N2CCCCC2)cc1 (configuration not stated) | -1.88 |
| COc1ccc(CN2C[C@@H]3C(CC(=O)N4CCCC4)[C@@H]3C2)cc1 (some centres not stated) | -13.8 |
| CCOc1ccccc1-n1c(CNC)n[nH]c1=O | -2.98 |
| Cc1nc(C)n(CC2CN(CCOc3cccc(C#N)c3)CCO2)n1 (configuration not stated) | -13.2 |
| CN1CCc2nc(C3CCCN(S(=O)(=O)N4CCCC4)C3)ncc2C1 (configuration not stated) | 2.4 |
| NS(=O)(=O)CCCNC(=O)C1(c2cccc(Cl)c2)CC1 | -4.02 |
| Cc1cccc(C2CCN(S(=O)(=O)c3cn(C)cn3)CC2)n1 | -20.2 |
| Cc1nc(C(C)NC(=O)c2cn(C/C=C/c3ccccc3)nn2)n[nH]1 (configuration not stated) | 10.7 |
| CC(C)c1nnc2ccc(N3CCC(C(=O)O)CC3)nn12 | -1.92 |
| O=C(NCc1cncc2c1CCN(C1CCOC1)C2)c1ccco1 (configuration not stated) | 0.797 |
| CC(C)c1cccc(-n2cc(O)c(C(=O)NCCC(=O)N(C)C)n2)c1 | -2.53 |
| CSc1nccc(N2CCC(NCc3ccc4nsnc4c3)CC2)n1 | 28.3 |
| O=C(NCC1CC1)C1CCC2(CCNCC2)C1 (configuration not stated) | 1.91 |
| COc1cccc2sc(N3CCN(C(=O)c4cc(C)on4)CC3)nc12 | 6.21 |
| Cc1nc(C)c(C(=O)NCCNc2ncccn2)s1 | -3.65 |
| CCc1nc(CN(C)CC(N)=O)cs1 | -8.9 |
| COc1cc(CNCC(O)c2ccc(C)cc2)cc2c1OCCO2 (configuration not stated) | -6.61 |
| CC(C)c1nc(CC(=O)Nc2cnccc2O)cs1 | 9.89 |
| Cc1ccc(N2CCCC(NCc3ccc4c(c3)CCO4)C2)nn1 (configuration not stated) | -16.1 |
